Laboratory results taken from ChEMBL document CHEMBL2203163, “Bromine- and chlorine-containing aeruginosins from Microcystis aeruginosa bloom material collected in Kibbutz Geva, Israel” (J Nat Prod, 2012).

Assays:
[1] = Inhibition of trypsin
How it was run: (§1)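 Protease-inhibition assay read on a microplate (ELISA-type) reader. Activity is reported as IC50.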

[2] = Inhibition of thrombin; how it was run: as §1

Row | IC50 [1] [µM] | IC50 [2] [µM] | SMILES
1 | 2.3 | 12.9 | CC[C@H](C)[C@@H](NC(=O)[C@H](O)Cc1cc(Br)c(O)c(Br)c1)C(=O)N1[C@H](C(=O)NCCCCNC(=N)N)C[C@@H]2CC[C@@H](O)C[C@@H]21 (relative stereo)
2 | 3.2 | 12.8 | CC[C@H](C)[C@@H](NC(=O)[C@H](O)Cc1cc(Cl)c(O)c(Br)c1)C(=O)N1[C@H](C(=O)NCCCCNC(=N)N)C[C@@H]2CC[C@@H](O)C[C@@H]21 (relative stereo)

The next lines start with the compound.

Row | SMILES | IC50 [1] [µM] | IC50 [2] [µM]
3 | CC(C)C[C@@H](NC(=O)[C@H](O)Cc1cc(Cl)c(O)c(Cl)c1)C(=O)N1[C@H](C(=O)NCCCCNC(=N)N)C[C@@H]2CC[C@@H](O)C[C@@H]21 | 8.5 | > 45.5
4 | CC[C@H](C)[C@@H](NC(=O)[C@H](O)Cc1cc(Br)c(O)c(Br)c1)C(=O)N1[C@H](C(=O)NCCCCNC(=N)N)C[C@@H]2CC[C@@H](OS(=O)(=O)O)C[C@@H]21 (relative stereo) | 18.2 | > 45.5
5 | CC[C@H](C)[C@@H](NC(=O)[C@H](O)Cc1cc(Cl)c(O)c(Br)c1)C(=O)N1[C@H](C(=O)NCCCCNC(=N)N)C[C@@H]2CC[C@@H](OS(=O)(=O)O)C[C@@H]21 (relative stereo) | 12.2 | > 45.5
